Compounds with a hit are over-represented: about 2% of the library has one in this group of screens.
HSP90 refold inh: HSP90 inhibitors, primary screen, cell lysate, luminescence. AID 1789, 2009. 0.91% of 290,000 active. inhibition, % at 5.6 µM. Heat shock protein HSP 90 (rabbit reticulocyte lysate; luciferase refolding). Rabbit reticulocyte lysate, luciferase refolding luminescence, 3 h;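 active = inhibition above the screen-wide mean plus 3 SD, computed separately per campaign, cut at about 16% in these data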;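 note: 0% = DMSO wells and 100% = 60 µM geldanamycin wells; inhibitors lower the luminescence because luciferase stays unfolded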
C8 TRAIL sens: viability loss with TRAIL in NB7+C8 cells, primary screen, TRAIL sensitizer project, cell-based, ATPlite luminescence; inhibition (viability loss, TRAIL sensitization), % at 10 µM; 1% of 360,000 active;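 active = compounds causing at least 50% loss of cell viability in the single-dose screen, relative to plate controls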
FLuc inh counter: firefly luciferase enzyme inhibitors, primary screen, artefact control for luciferase-based inhibitor screens, biochemical, luminescence, ATPLite. Luciferin 4-monooxygenase (Photinus pyralis), P08659. 10 min. inhibition, % at 10 µM. 1.5% of 200,000 active;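 active = inhibition above about 50% when tested at 10 µM, limit read from the data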
Target sequence (P08659 whole entry, looked up): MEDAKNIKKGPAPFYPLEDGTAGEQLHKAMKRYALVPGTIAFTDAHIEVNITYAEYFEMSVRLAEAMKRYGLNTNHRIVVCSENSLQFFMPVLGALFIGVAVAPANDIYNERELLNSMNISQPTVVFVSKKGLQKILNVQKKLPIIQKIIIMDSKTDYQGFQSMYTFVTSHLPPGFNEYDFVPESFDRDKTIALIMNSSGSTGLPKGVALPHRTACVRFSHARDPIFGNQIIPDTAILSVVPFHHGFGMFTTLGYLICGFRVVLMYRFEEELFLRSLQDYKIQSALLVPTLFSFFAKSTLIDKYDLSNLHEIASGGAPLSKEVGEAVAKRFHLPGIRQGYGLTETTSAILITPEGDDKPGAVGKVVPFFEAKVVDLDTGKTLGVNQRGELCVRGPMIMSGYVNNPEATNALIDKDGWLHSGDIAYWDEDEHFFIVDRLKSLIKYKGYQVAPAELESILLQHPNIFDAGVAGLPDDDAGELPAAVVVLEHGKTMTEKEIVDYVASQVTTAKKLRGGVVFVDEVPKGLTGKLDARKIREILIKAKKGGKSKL
FLuc stim CS: FLuc activators, initial screening, artefact control for FLuc-dependent activation tests, biochemical, ATPlite luminescence. Luciferin 4-monooxygenase (Photinus pyralis), P08659. ATPlite luciferase biochemical, 10 min; 0 = ATP-free wells, 1 = DMSO control. activation factor at 10 µM. 200,000 tested, under 10 active;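 active = luciferase activation factor, scaled between plate controls, of at least 2 with compound at 10 µM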
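System: cell-free luciferase reagent; medium: PBS as buffer for the ATP substrate; doses: test compounds dosed from 2 mM stocks in 100% DMSO; incubation: 10 min, room temperature; measured by: luminescence from luciferase reaction; read-out: luciferase activation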
PPC-1+TRAIL kill: compounds killing PPC-1 cancer cells with TRAIL present, primary screen, TRAIL potentiator project, ATPLite luminescence, uHTS | PPC-1 cells + TRAIL, ATPLite viability luminescence | cell killing (% activity), % at 4 µM or 5 µM | 0.41% of 220,000 active | AID 1443, 2008;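 active = cell killing above 50% in the first pass at 4 µM, then a duplicate retest at 5 µM averaging 50% or more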;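 note: plate controls were cells with TRAIL plus DMSO for no effect and medium-only wells lacking cells for full effect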
HSP90 confirm: HSP90 inhibitors, confirmation, cell lysate, luminescence; AID 1846, 2009; 64% of 2,300 active; inhibition, % at 5.9 µM; rabbit reticulocyte lysate, luciferase refolding luminescence, 3 h; shares compounds with HSP90 refold inh; in the data active = inhibition above about 18%;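 note: 0% = vehicle wells and 100% = reference inhibitor wells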
FLuc counter: firefly luciferase inhibitors, HSP90 counter-screen, confirmation, artefact control for HSP90 inhibitor project, biochemical, luminescence, triplicate; shares compounds with HSP90 refold inh; purified native firefly luciferase; inhibition, % at 5.9 µM; 48% of 2,300 active;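 active = inhibition above the mean inhibition of all tested sample wells plus 3 SD, cut at about 10% in these data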;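 note: 0% = DMSO with luciferase and 100% = wells lacking luciferase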
* hit, by the source's call; . = not tested or not shown.

SMILES	HSP90 refold inh	C8 TRAIL sens	FLuc inh counter	FLuc stim CS	PPC-1+TRAIL kill	HSP90 confirm	FLuc counter
Cc1ccc(S(=O)ONc2cccc(NOS(=O)c3ccc(C)cc3)c2)cc1 (stereo unspecified)	.	-20	.	.	.	.	.
CC(C)(C)C(=O)Nc1ccc(/C=C/C(=O)c2ccco2)cc1	26*	18	.	.	.	40*	50*
O=C1/C(=C/N(C(=O)c2ccco2)c2ccc(Br)cc2)Sc2ccccc21	17*	57*	83*	0.2	15	57*	61*
O=C(ONC(=O)C1CCCCC1C(=O)NOC(=O)c1ccccc1)c1ccccc1 (stereo unspecified)	.	-19	.	.	.	.	.
CCCCOC(=O)Nc1nc2ccc(OC)cc2s1	-4	7	6	0.9	-2	.	.
COc1ccc2nc(NC(=O)c3ccccc3F)sc2c1	18*	69*	.	.	.	38*	31*
COc1ccc(C(=O)NNC(=O)C(=O)NC2CCCCC2)cc1	19*	-14	.	.	.	0	-1
COc1ccc(CNC(=O)CSc2nnc3c(n2)[nH]c2ccc(OC)cc23)cc1	-3	-7	.	.	.	.	.
Cc1ccc(C(=O)NCc2ccc(N3CCN(C)CC3)cc2)cc1C	22*	0	.	.	.	0	-9
Cc1ccc(NC(=S)/C(=C(\[O-])c2ccc(C)c([N+](=O)[O-])c2)[n+]2ccccc2)cc1C	31*	.	2	1	-7	17*	-16
NNC(=O)c1cccc(COc2ccc3c(c2)CCC3)c1	36*	46	30	0.7	41	66*	56*
Cc1ccc(S(=O)(=O)N2[C@@H](c3ccc(Cl)cc3)C(C(=O)O)=CC[C@H]2c2cccs2)cc1	.	4	.	.	.	.	.
CCN(CCO)C(=O)CC1C(=O)NCCN1Cc1c(F)cccc1Cl (stereo unspecified)	-1	2	1	1	-10	.	.
CC(=O)Oc1cc(OC(C)=O)c2c(C)cc(=O)oc2c1	21*	-10	-3	1	8	-2	-4
COc1cccc(S(=O)(=O)Nc2ccc3c(c2)C(=O)N(C)C[C@H](OC)[C@H](C)CN(Cc2ccccc2F)[C@@H](C)CO3)c1	.	-4	.	.	.	.	.
COc1ccc(C(=O)Oc2ccc(/C=N/Nc3ccc(Cl)c(C(=O)O)c3)cc2OC)cc1	46*	-3	.	.	.	66*	-2
CCc1ccc(-c2cc(C)no2)cc1S(=O)(=O)NCCCN1CCN(c2ccccc2)CC1	0	25	.	.	.	.	.
COC(=O)c1sc(NC(=S)NC(=O)c2cccc(C)c2)nc1C	22*	51*	50	0.5	13	2	-13
CC1CCCC(NC(=O)CCS(=O)(=O)c2cc3c(cc2Cl)NC(=O)CO3)C1C (stereo unspecified)	2	-19	.	.	.	.	.
O=C(N/N=C/c1ccc2c(c1)OCO2)c1cccc2ccccc12	2	27	.	.	.	.	.
CCOc1ccc(OCc2ccc(C(=O)NCc3ccncc3)o2)cc1	18*	-9	-4	1	3	19*	-4
COc1ccc(/C(C)=N/Nc2ccc(C(=O)O)cc2)c(OC)c1	22*	3	-2	1	23	13	19*
S=C(N/N=C1\CCc2ccccc21)NC1CCCCC1	26*	4	0	1	-7	34*	0
Cc1cc(/C=c2/sc3nc4ccccc4n3c2=O)c(C)n1-c1ccccn1	60*	80*	90*	0.1	5	90*	81*
COc1cc(/C=C/C(=O)OCC(=O)N(CC(C)C)c2c(N)n(Cc3ccccc3)c(=O)[nH]c2=O)ccc1O	.	3	.	.	.	.	.
SMILES	HSP90 refold inh	C8 TRAIL sens	FLuc inh counter	FLuc stim CS	PPC-1+TRAIL kill	HSP90 confirm	FLuc counter
Cc1nn2cc(-c3ccccc3)nc2s1	7	28	47	0.5	21	.	.
CCCOc1ccc(/C=N/NC(=S)Nc2ccccc2[N+](=O)[O-])c(O)c1	75*	.	9	0.9	38	75*	21*
CC(Sc1nc(=O)cc(N)n1CCc1ccccc1)C(=O)NCc1ccccc1 (stereo unspecified)	-3	-3	0	1	23	.	.
Cc1cc(C)cc(-n2c(C)cc(/C=N/NC(=O)c3ccncc3)c2C)c1	5	-5	-7	1.1	8	.	.
CC1(C)C(=O)NCCN1C(=O)CC1C(=O)NCCN1CC(c1ccccc1)c1ccccc1 (stereo unspecified)	24*	-4	-6	1.1	-8	-2	-3
CN(C)S(=O)(=O)c1cccc(C(=O)Nc2ccccc2C(=O)NC2CC2)c1	.	3	.	.	.	.	.
COc1ccccc1N1CCN(CCN2C(=O)C3CCCCN3C2=O)CC1 (stereo unspecified)	-3	-13	.	.	.	.	.
CC1C/C(=N/Nc2nc3ccccc3[nH]2)CC(C)(C)C1 (stereo unspecified)	6	1	5	0.9	38	.	.
O=c1[nH]c2cc([N+](=O)[O-])cc(Cl)c2c2ccccc12	.	-4	.	.	.	.	.
Cc1cccc(-c2onc3ccc(C(=O)/C=C/N(C)C)cc23)c1	39*	-10	.	.	.	-3	-8
O=C(N/N=C/c1ccc(N2CCOCC2)cc1)c1ccccn1	26*	37	.	.	21	14	1
C/C(=N\Nc1ccc(C(=O)O)cc1)c1ccc(Cl)s1	22*	6	.	.	.	29*	22*
O=c1c2ccccc2cnn1Cc1ccc(Cl)c(Cl)c1	0	17	.	.	.	.	.
c1cc2c3c(cccc3c1)C(N1CCN(C3=Nc4cccc5cccc3c45)CC1)=N2	-2	.	.	.	.	.	.
Cc1ccc(OCC(=O)NC(=S)Nc2ccccn2)c(Br)c1	72*	84*	.	.	.	80*	79*
